# DDE Tn6 FP inh = inhibitors of Tn6 peptide binding to fibrin DD(E), primary screen, biochemical, fluorescence polarization, human fibrin, Tn6 probe; Fibrin DD(E) TRITC-Tn6 fluorescence polarization displacement; inhibition, % at 8.3 µM; 370,000 tested, 0.21% active; AID 720509, 2013;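 active = inhibition above a per-campaign cutoff: mean of compounds within control limits plus 3 SD, cut at about 15% in these data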;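 note: 0% = median of all compound wells on the plate and 100% = blocking peptide control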
# TCR-CD3 inh = inhibitors of human TCR-CD3 interaction, primary screen, biochemical, fluorescence, TAMRA-labeled TCR probe. inhibition, % at 9.4 µM. 360,000 tested, 0.37% active. AID 651800, 2012; in the data active = inhibition above about 19%;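 note: recombinant mutant TCR 2C K166C tagged with TAMRA read by polarization; 0% = receptor in buffer alone and 100% = receptor with positive control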
# mABHD4 FP = ABHD4 inhibitors, primary screen, biochemical, fluorescence polarization, mouse. (Lyso)-N-acylphosphatidylethanolamine lipase (Mus musculus), Q8VD66. purified mABHD4, FP-Rh probe fluorescence polarization. inhibition, % at 8.92 µM. 370,000 tested, 0.54% active. AID 720543, 2013;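 active = inhibition exceeding the mean over every tested compound plus 3 SD, cut at about 30% in these data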;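 note: 0% = plate median of compound wells and 100% = S159A mutant with DMSO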
# Target sequence (Q8VD66 whole entry, looked up): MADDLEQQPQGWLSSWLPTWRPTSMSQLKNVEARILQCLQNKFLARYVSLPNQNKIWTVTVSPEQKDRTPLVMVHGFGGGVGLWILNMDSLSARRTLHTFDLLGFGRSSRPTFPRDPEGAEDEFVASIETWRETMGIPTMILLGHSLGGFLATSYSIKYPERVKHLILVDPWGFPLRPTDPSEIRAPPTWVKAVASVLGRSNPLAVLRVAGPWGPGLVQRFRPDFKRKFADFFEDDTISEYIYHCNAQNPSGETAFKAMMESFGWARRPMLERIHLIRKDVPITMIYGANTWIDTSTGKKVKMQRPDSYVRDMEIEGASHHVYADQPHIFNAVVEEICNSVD
#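 Assay system: Wild-type mouse ABHD4 protein | Medium: HEPES pH 7.0 buffer, 150 mM NaCl, 0.01% Pluronic F-127 | Incubation: Enzyme–compound pre-incubation 45 min, then probe 60 min, both 25 °C | Technique: Fluorescence polarization with parallel and perpendicular emission, 525/598 nm | Evaluation: % inhibition of FP-Rh probe binding versus controls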
# HTRA1 inh = HTRA1 serine protease inhibitors, primary screen, biochemical, fluorescence polarization, HTS. Q92743. recombinant HTRA1, FP-rhodamine activity-based probe. inhibition, % at 5.96 µM. 340,000 tested, 0.5% active; in the data active = inhibition above about 36%;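 note: 0% = enzyme with DMSO and 100% = wells lacking enzyme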
# SIAE inh = human SIAE inhibitors, primary screen, biochemical, fluorescence polarization, FP-Rh probe, 1536-well HTS; Sialate O-acetylesterase (Homo sapiens), Q9HAT2; SIAE FP-Rh probe binding; inhibition, % at 9.66 µM; 370,000 tested, 0.69% active;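 active = inhibition above a cutoff: mean of compounds within the control limits plus 3 SD of those, cut at about 17% in these data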;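 note: 0% = plate median of compound wells and 100% = probe without SIAE protein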
# DDE Tn7 FP inh = inhibitors of Tn7 peptide binding to fibrin DD(E), primary screen, biochemical, fluorescence polarization, human fibrin, Tn7 probe; FP displacement of FITC-Tn7 peptide from fibrin DD(E); 0% = median of compound wells per plate; 370,000 tested, 0.13% active; inhibition, % at 8.3 µM; AID 720508, 2013;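 active = inhibition above the mean of compounds falling within the control limits plus 3 SD of them, cut at about 14% in these data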;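 note: 0% = plate median of compound wells and 100% = 10 µM Aha-Tn7 peptide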
#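 assay system = human clot-derived fibrin DD(E) complex | quantity = Fibrin-DD(E) at 2 µM final | timing = 10 min preincubation, 3 h with tracer, room temperature | signal = fluorescence polarization | measure = percent inhibition | benchmarks = high control wells with 10 µM unlabelled Aha-Tn7 peptide (full inhibition) | replicates = singlicate testing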
# SIAE confirm = human SIAE inhibitors, retest, confirmation, biochemical, fluorescence polarization, FP-Rh probe, triplicate; SIAE FP-Rh activity-based probe; shares compounds with SIAE inh; AID 1117263, 2014; 2,300 tested, 13% active; inhibition, % at 9.66 µM;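 active = mean inhibition of the replicates above the hit cutoff set in the primary screen, cut at about 17% in these data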;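 note: 0% = SIAE with DMSO and probe and 100% = probe without SIAE; inhibitors lower polarization as more probe stays unbound to SIAE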
# Starred values were filed as active, the others as inactive; nt = no result given. Most compounds without a hit are left out; they make up all but 1.8% or so of the library.
SMILES,DDE Tn6 FP inh,TCR-CD3 inh,mABHD4 FP,HTRA1 inh,SIAE inh,DDE Tn7 FP inh,SIAE confirm
Cc1cc([N+](=O)[O-])nn1CC(=O)N(C)C1CCCCC1,5,-5,6,6,6,-2,nt
CCCCCCCCN1C(=O)[C@@H](CC(=O)NCCCOCCCC)C[C@@]2(C(=O)OC)C1=C[C@H](COCc1ccccc1)O[C@@H]2C,0,nt,4,nt,2,1,nt
Cn1c(Nc2ccccc2)nc2ccccc21,-1,-2,0,-1,4,5,nt
O=C(CC[C@H]1O[C@@H](n2cnc3c(NC(=O)c4ccccc4)ncnc32)[C@H](O)[C@@H]1O)NCCCN1CCOCC1,-3,0,1,nt,19*,-10,13
CN(C(=O)COC(=O)c1ccc(Cl)c(S(=O)(=O)N2CCCCCC2)c1)C1CCS(=O)(=O)C1 (stereo not drawn),-4,-1,4,-1,19*,-2,3
O=C(Cn1c(=S)[nH]c2ncccc2c1=O)NCCc1ccccc1,3,-8,-1,nt,36*,-6,-3
C/C(=N/NC(=O)c1cc2ccccc2cc1O)c1ccco1,-6,3,25,19,23*,12,0
O=C(Nc1ccc2ccccc2c1)c1ccccc1[N+](=O)[O-],5,2,1,-25,1,3,nt
COC(=O)C1=C(NC(=O)COc2ccc(Cl)cc2Cl)CCS1,-3,1,-5,-1,20*,-2,-2
Cc1ccc(-c2nnc(Nc3ccc(C(=O)N(C)C)cc3)c3ccccc23)cc1S(=O)(=O)NCC1CCCO1 (stereo not drawn),-5,0,-6,-10,21*,3,-5
CC(C)/C=N/Nc1nc(-c2ccc(Br)cc2)cs1,-10,8,13,-4,18*,-8,2
Cc1ccc(/C=N/Nc2ccnc3cc(Cl)ccc23)c(C)c1,0,6,12,-11,44*,1,59*
O=C(CCc1c[nH]c2ccccc12)Nc1ccc(Nc2ccncc2)cc1,-7,-4,10,nt,26*,1,21*
O=C(CSc1nc2ccccc2o1)NC1CCCC1,2,-7,3,3,0,-1,nt
O=S1(=O)c2ccc(N3CC[C@H](O)C3)cc2O[C@@H]2CCN1C2,-2,nt,-4,nt,0,-12,nt
CC1CCCN(c2nc3c(c(=O)[nH]c(=O)n3C)n2CCCc2ccccc2)C1 (stereo not drawn),3,5,2,-3,18*,-4,5
O=S(=O)(c1ccc(Cl)s1)N1CCC(c2nc3ccccc3o2)CC1,2,nt,1,nt,-2,-2,nt
CC/C(Cc1ccccc1)=N/NC(=O)c1cccc(Br)c1,-6,5,-6,-10,18*,2,0
COc1ccc(S(=O)(=O)NCc2nc3nc(C)cc(C)n3n2)cc1OC,-4,8,5,5,-1,0,nt
O=C(O)c1cc2c(cn1)[nH]c1ccccc12,5,16,7,30,4,-4,nt
C[C@H]1CN([C@@H](C)CO)C(=O)CCCn2cc(nn2)CO[C@@H]1CN(C)S(=O)(=O)c1ccccc1F,-2,1,1,nt,3,-2,nt
CCNC(=S)N1CCc2cc(OC)c(OC)cc2C1COc1ccccc1OC (stereo not drawn),-3,-11,2,-8,18*,-2,2
O=C1CCCC(O)=C1N=Nc1cccc(C(=O)O)c1,4,0,21,29,21*,-5,5
O=C(c1cccnc1Cl)N1CCC(Oc2cccnc2)CC1,3,nt,-6,nt,-1,4,nt
COc1ccc(Nc2nc(-c3cccc(OC)c3O)nc3ccccc23)cc1,-12,-3,20,15,18*,1,-29
COc1ccc(/C=N/NC(=O)c2ccc(O)cc2)cc1CN1CCCc2ccccc21,-14,-5,-1,-25,26*,11,-4
Nc1ccn([C@@H]2O[C@H](C(=O)N[C@H](Cc3ccccc3)C(=O)N3CCN(C(=O)N4CCCCC4)CC3)[C@@H](O)[C@H]2O)c(=O)n1,-15,-3,4,nt,23*,-3,18*
COc1ccc2[nH]c(C(=O)N/N=C/c3ccccc3OC)cc2c1,-14,-5,-27,-16,-9,-1,nt
COc1ccc(NC(=O)Cn2c(=O)oc3cc(Cl)ccc32)c(OC)c1,-11,7,-2,-4,17*,-7,2
